Data from ChEMBL document CHEMBL2150868, “Bi-, tri-, and polycyclic acylphloroglucinols from Hypericum empetrifolium” (J Nat Prod, 2012).

Key:
[1] = Antiangiogenic activity in bovine endothelial cells assessed as inhibition of cell proliferation; assay type: functional, cell-based; conditions: Bos taurus
[2] = Antiangiogenic activity in SV-40T transfected human HMEC1 cells assessed as inhibition of cell proliferation after 72 hrs by crystal violet staining; assay type: functional, cell-based; conditions: HMEC-1, 72 h
How it was run: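 SV-40T-transfected human microvascular endothelial HMEC-1 cells kept at 37 °C, 5% CO2, humidified. Seeded 1.5 × 10^3 cells/well in endothelial growth medium with 10% FCS, allowed 24 h adhesion (crystal-violet baseline plate). Exposed to 0.1−30 or 0.2−60 μM compound (DMSO; 0.1% DMSO control) for 72 h. Crystal violet stain, A540. IC50 ± SD from three independent experiments, hexaplicates.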

## CC(C)=CCC[C@]1(C)[C@@H](CC=C(C)C)C[C@]2(CC=C(C)C)C(=O)C(CC=C(C)C)=C(O)[C@@]1(C(=O)C(C)C)C2=O
[1]
  IC50: 2100 nM

## CCC(C)C(=O)c1c(O)cc2c(c1O)CCC(C)(CCC=C(C)C)O2 (centres undefined)
[2]
  IC50: 21.1 µM

## CCC(C)C(=O)c1c(O)cc(O)c2c1OC(C)(CCC=C(C)C)CC2 (centres undefined)
[2]
  IC50: 13.3 µM

## CC(C)=CCCC1(C)CCc2c(O)cc(O)c(C(=O)C(C)C)c2O1 (centres undefined)
[2]
  IC50: 16.5 µM

## CC(C)=CCCC1(C)CCc2c(cc(O)c(C(=O)C(C)C)c2O)O1 (centres undefined)
[2]
  IC50: 29.6 µM

## CC(C)C(=O)c1c(O)cc(O)c2c1O[C@]1(C)CCCC(C)(C)[C@H]1C2 (relative stereo) [EMPETRIFERDINAN A]
[2]
  IC50: 24.4 µM

## CCC(C)C(=O)c1c(O)cc(O)c2c1O[C@]1(C)CCCC(C)(C)[C@H]1C2 (relative stereo) [EMPETRIFERDINAN B]
[2]
  IC50: 16.6 µM

## CCC(C)C(=O)c1c(O)cc(O)c2c1O[C@]1(C)CC[C@@H](O)C(C)(C)[C@H]1C2 (relative stereo) [EMPETRIFERDINOL]
[2]
  IC50: 29.2 µM

## CC(C)=CCC[C@@]1(C)Oc2c(c(O)cc(O)c2C(=O)C(C)C)C[C@@H]1O (relative stereo) [EMPETRIKARINOL A]
[2]
  IC50: 23.4 µM

## CCC(C)C(=O)c1c(O)cc(O)c2c1O[C@](C)(CCC=C(C)C)[C@@H](O)C2 (relative stereo) [EMPETRIKARINOL B]
[2]
  IC50: 18.4 µM

## CCC(C)C(=O)c1c(O)cc2c3c1OC(C)(C)C1CCC(C)(CC31)O2 (centres undefined) [EMPETRIFRANZINAN C]
[2]
  IC50: 9.2 µM

## CC(C)=CCCC1(C)C=Cc2c(O)cc(O)c(C(=O)C(C)C)c2O1 (centres undefined) [EMPETRIKARINEN A]
[2]
  IC50: 24.4 µM

## CCC(C)C(=O)c1c(O)cc(O)c2c1OC(C)(CCC=C(C)C)C=C2 (centres undefined) [EMPETRIKARINEN B]
[2]
  IC50: 15 µM

## COc1cc(O)c(CC=C(C)C)c(O)c1C(=O)/C=C/c1ccc(O)cc1 [XANTHOHUMOL]
[2]
  IC50: 11.4 µM
